These results are taken from ChEMBL document CHEMBL1909603, “Synthesis of novel N-(2-hydroxy-2-p-tolylethyl)-amide and N-(2-oxo-2-p-tolylethyl)-amide derivatives and their antidyslipidemic and antioxidant activity” (2011).

Holding throughout (assay type): functional
In test [1] the test system is Rattus norvegicus. The test is described as follows: Antihyperlipidemic activity in Charles Foster rat assessed as reduction of triton WR-1339-induced plasma total cholesterol level at 100 mg/kg, po after 18 hrs. Also on record: scale not given: the % may be the effect or the level left. Summed up:
(§1)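 Male Charles Foster rats (100–150 g), six per group. Triton WR-1339 400 mg/kg ip with simultaneous oral dosing at 100 mg/kg, given as a gum acacia (0.2% w/v) suspension in water. Diet was withdrawn. Vehicle went to the control and triton groups. At 18 h, under thiopentone anaesthesia, retro-orbital blood was taken into EDTA and spun at 4 °C. Plasma diluted 1:3 in saline. TC, TG and PL measured by enzymatic kits. Mean SD.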

Test [2] relates to Rattus norvegicus. The test is described as follows: Antihyperlipidemic activity in Charles Foster rat assessed as reduction of triton WR-1339-induced plasma triglyceride level at 100 mg/kg, po after 18 hrs. Also on record: scale not given: the % may be the effect or the level left. The essentials: as §1
For test [3], the system named is Rattus norvegicus. Description: Antihyperlipidemic activity in Charles Foster rat assessed as reduction of triton WR-1339-induced plasma phospholipid level at 100 mg/kg, po after 18 hrs. Also on record: scale not given: the % may be the effect or the level left. Summed up: as §1
The test system of test [4] is Rattus norvegicus. The test is described as follows: Antihyperlipidemic activity in Charles Foster rat assessed as reduction of triton WR-1339-induced plasma protein level at 100 mg/kg, po after 18 hrs. Also on record: scale not given: the % may be the effect or the level left.
Test [5] has as its system Rattus norvegicus. The test is described as follows: Antihyperlipidemic activity in Charles Foster rat assessed as reduction of triton WR-1339-induced plasma post heparin lipolytic activity assessed per mL of plasma at 100 mg/kg, po after 18 hrs. Set-up: scale not given: the % may be the effect or the level left. Summed up: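 Male Charles Foster rats (100–150 g), six per group. Triton WR-1339 400 mg/kg ip together with an oral 100 mg/kg dose in gum acacia suspension. Diet was withdrawn and vehicle controls were included. At 18 h, EDTA plasma was taken from retro-orbital blood. Post-heparin lipolytic activity was measured spectrophotometrically as nmol free fatty acid formed/h/ml plasma. Mean SD.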

Test [6] is described as follows: Antioxidant activity assessed as hydroxyl radical scavenging activity by measuring malondialdehyde formation at 200 mg/ml after 90 mins by thiobarbituric acid method. The essentials:
(§2)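 Non-enzymic hydroxyl radical generation: deoxyribose 2.8 mM, FeSO4 2 mM, sodium ascorbate 2.0 mM and H2O2 2.8 mM in 50 mM KH2PO4 pH 7.4, with or without sample. Incubated at 37 °C for 90 min alongside reference samples and reagent blanks. MDA measured spectrophotometrically by the thiobarbituric acid method.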

A short description of test [7]: Antioxidant activity assessed as xanthine-xanthine oxidase generated superoxide anion scavenging at 100 mg/ml after 30 mins by NBT reduction assay. The essentials:
(§3)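 Enzymic superoxide generation with xanthine, xanthine oxidase (0.04 U) and nitroblue tetrazolium in 100 mM phosphate buffer pH 8.2, with or without sample. Incubated at 37 °C for 30 min, then stopped with glacial acetic acid. Formazan read at 560 nm. Percent inhibition calculated using ε 7.2 × 10³ M/cm.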

A short description of test [8]: Antioxidant activity assessed as xanthine-xanthine oxidase generated superoxide anion scavenging at 200 mg/ml after 30 mins by NBT reduction assay. Summed up: as §3
The nature of test [9]: Antioxidant activity assessed as hydroxyl radical scavenging activity by measuring malondialdehyde formation at 100 mg/ml after 90 mins by thiobarbituric acid method. Summed up:
as §2

Test [10] can be described thus: Antioxidant activity against microsomal lipid peroxidation assessed as malondialdehyde formation at 100 mg/ml after 90 mins by thiobarbituric acid method.
The nature of test [11]: Antioxidant activity against microsomal lipid peroxidation assessed as malondialdehyde formation at 200 mg/ml after 90 mins by thiobarbituric acid method.

On to `Cc1ccc(C)c(OCCCC(C)(C)C(=O)O)c1` [GEMFIBROZIL], for which the Activity in [1] is 33%; in test [2], 31%; in test [3], 36%; in test [4], 31%; in [5] it was 23%.

For the molecule `Cc1ccc(C(O)CNC(=O)/C=C/c2ccc(O)cc2)cc1` (mixture of isomers), the Activity is 7% in [1]; 9% in test [2]; 9% in test [3]; 8% in [4]; 7% in [5].

In the case of `OC[C@@H](O)[C@@H](O)[C@H](O)[C@H](O)CO`, the Activity in test [6] came to 45%.

In the case of `Cc1ccc(C(O)CNC(=O)/C=C/c2ccc(Cl)c(Cl)c2)cc1` (racemic), the Activity in [1] amounted to 16%; in test [2] it was 14%; in test [3], 13%; in test [4] it was 15%; in test [5] it was 14%.

For `COc1cc(/C=C/C(=O)NCC(=O)c2ccc(C)cc2)ccc1O`, the Activity in [1] worked out at 5%; in [2] it was 10%; in [3] it was 6%; in test [4] it was 10%; in test [5], 13%.

In the case of `Cc1ccc(C(O)CNC(=O)/C=C/c2ccccc2O)cc1` (mixture of isomers), the Activity in test [1] amounted to 8%; in test [2], 9%; in test [3] it was 7%; in test [4] it was 8%; in test [5], 5%.

Regarding `COc1cc(/C=C/C(=O)NCC(O)c2ccc(C)cc2)ccc1O` (mixture of isomers), the Activity in test [1] was 24%; in test [2], 23%; in test [3], 22%; in test [4] it was 21%; in [5], 21%; in test [7], 21%. The Activity in test [8] is 32%; in test [9], 18%; in test [6], 27%; in [10], 19%; in [11] it was 23%.

For the molecule `COc1ccc([C@@H](O)CNC(=O)/C=C/c2ccccc2)cc1` [AEGELINE], the Activity turned out to be 24% in test [1]; 22% in test [2]; 23% in test [3]; 24% in [4]; 14% in test [5]; 19% in test [7]. Besides, the Activity is 25% in test [8], 18% in [9] and 22% in [6].

In the case of `Cc1c(C)c2c(c(C)c1O)CC[C@@](C)(CCC[C@H](C)CCC[C@H](C)CCCC(C)C)O2`, in [11], the Activity was found to be 63%.

With `Cc1ccc(C(=O)CNC(=O)/C=C/c2ccc(OS(=O)(=O)c3ccc(C)cc3)cc2)cc1`, the Activity in [1] was 7%; in [2] it was 4%; in [3] it was 9%; in test [4], 6%; in test [5] it was 7%.

For the molecule `Cc1ccc(C(O)CNC(=O)Cc2cccnc2)cc1` (racemic), the Activity in [1] was found to be 23%; in [2], 25%; in test [3] it was 22%; in test [4], 23%; in test [5], 19%; in [7], 17%. Moreover, the Activity in [8] amounted to 31%; in test [9] it was 17%; in test [6], 29%; in [10] it was 22%; in test [11], 29%.

On to `Cc1ccc(C(=O)CNC(=O)/C=C/c2ccc(O)cc2)cc1`, for which the Activity in test [1] is 22%; in test [2], 21%; in test [3], 23%; in test [4] it was 20%; in test [5] it was 19%; in test [7] it was 17%. For the same molecule, the Activity worked out at 31% in test [8]; 17% in test [9]; 29% in test [6]; 22% in [10]; 29% in [11].

As for `Cc1ccc(C(=O)CNC(=O)CCc2cccnc2)cc1`, the Activity in test [1] was found to be 24%; in test [2], 22%; in test [3], 24%; in test [4], 21%; in [5], 20%; in test [7], 24%. The Activity was determined as 31% in test [8]; 19% in test [9]; 33% in test [6]; 19% in test [10]; 29% in test [11].

As for `Cc1ccc(C(=O)CNC(=O)c2cccnc2)cc1`, the Activity is 4% in test [1]; 2% in test [2]; 6% in test [3]; 4% in test [4]; 6% in test [5].

Turning to `Cc1ccc(C(O)CNC(=O)c2ccc(Cl)c([N+](=O)[O-])c2)cc1` (racemic), the Activity in [1] was determined as 5%; in test [2], 11%; in test [3] it was 7%; in test [4] it was 11%; in [5] it was 8%.

Consider `Cc1ccc(C(=O)CNC(=O)c2ccc(Cl)c([N+](=O)[O-])c2)cc1`, for which the Activity was 4% in test [1]; 9% in test [2]; 5% in test [3]; 9% in test [4]; 8% in test [5].

Consider `COc1ccc(CC(=O)NCC(=O)c2ccc(C)cc2)cc1OC`, for which the Activity in test [1] came to 10%; in test [2], 12%; in [3], 14%; in [4], 14%; in test [5] it was 12%.

For the molecule `Cc1ccc(C(=O)CNC(=O)/C=C/c2ccc(Cl)c(Cl)c2)cc1`, the Activity in test [1] is 12%; in test [2], 12%; in test [3] it was 12%; in test [4], 13%; in test [5] it was 6%.

Regarding `Cc1ccc(C(=O)CNC(=O)Cc2ccc(F)cc2)cc1`, the Activity in [1] was 14%; in [2], 11%; in test [3], 15%; in [4], 19%; in test [5], 6%.

Consider `Oc1ncnc2[nH]ncc12`, for which, in test [8], the Activity came to 69%.

As to `Cc1ccc(C(=O)CNC(=O)Cc2cccnc2)cc1`, the Activity is 7% in [1]; 5% in test [2]; 7% in test [3]; 7% in test [4]; 8% in test [5].

`Cc1ccc(C(=O)CNC(=O)/C=C/c2ccccc2O)cc1`: the Activity in test [1] worked out at 11%; in test [2], 9%; in [3], 10%; in test [4], 8%; in test [5] it was 10%.
